Results collected from several papers.
Lines come from different studies, so protocols differ.
Target: Tyrosine-protein kinase receptor UFO (AXL, Homo sapiens, UniProt P30530)
Sequence (P30530 26-894, as in one of the studies): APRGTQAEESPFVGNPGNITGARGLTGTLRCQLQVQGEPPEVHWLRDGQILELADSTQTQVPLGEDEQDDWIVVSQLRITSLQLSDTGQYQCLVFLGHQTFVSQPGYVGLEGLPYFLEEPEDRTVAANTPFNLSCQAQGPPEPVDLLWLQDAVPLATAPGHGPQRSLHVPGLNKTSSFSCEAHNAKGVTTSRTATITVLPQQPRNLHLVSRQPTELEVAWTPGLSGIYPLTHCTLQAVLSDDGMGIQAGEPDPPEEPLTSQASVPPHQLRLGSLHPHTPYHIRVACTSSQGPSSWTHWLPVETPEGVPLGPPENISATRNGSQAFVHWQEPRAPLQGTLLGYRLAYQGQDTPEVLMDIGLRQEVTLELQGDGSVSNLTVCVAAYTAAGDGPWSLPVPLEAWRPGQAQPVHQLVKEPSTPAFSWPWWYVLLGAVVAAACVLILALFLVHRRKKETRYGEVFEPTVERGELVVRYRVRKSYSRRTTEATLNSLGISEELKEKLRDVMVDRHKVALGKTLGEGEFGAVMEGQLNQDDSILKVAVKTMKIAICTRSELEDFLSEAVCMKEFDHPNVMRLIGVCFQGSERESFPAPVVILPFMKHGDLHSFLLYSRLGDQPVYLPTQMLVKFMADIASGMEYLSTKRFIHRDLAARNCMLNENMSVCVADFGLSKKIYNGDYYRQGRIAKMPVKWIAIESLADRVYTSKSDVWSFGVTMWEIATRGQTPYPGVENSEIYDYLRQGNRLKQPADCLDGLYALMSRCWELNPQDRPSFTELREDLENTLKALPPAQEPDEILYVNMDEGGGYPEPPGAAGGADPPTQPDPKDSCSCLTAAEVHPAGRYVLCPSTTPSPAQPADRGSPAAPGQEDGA

SMILES | test | conditions | remaining binding [%]
O=C(NCCCN1CCOCC1)c1ccc(Nc2ncc(Cl)c(-c3ccc(Cl)s3)n2)cc1 | binding, competition with immobilised ligand | 1 µM | 76
CCOC(=O)c1cc2cc(-c3cc(C(=O)NCc4ccc(C(=O)O)cc4)nn3C)ccc2[nH]1 | cell-free assay, competition with immobilised ligand | 0.1 µM | 89
c1cncc(-c2cccc(Nc3nccc(NC4CCCCC4)n3)c2)c1 | binding, competition with immobilised ligand | 10 µM | 4
CC(C)(C)c1ccc(-c2nc(CBr)nn2-c2cccc(O)c2)cc1 | cell-free assay, competition with immobilised ligand | 10 µM | 84
O=C(Nc1c[nH]nc1C(=O)NC1CCNCC1)c1cc(F)cc(F)c1 | binding, competition with immobilised ligand | 1 µM | 100
O=C(c1ccc(Nc2ncc(Cl)c(-c3cc4ccccc4s3)n2)cc1)N1CCC(N2CCCC2)CC1 | binding, competition with immobilised ligand | 1 µM | 1.4
COc1ccnn2ncc(-c3ccnc(N(C)C)n3)c12 | binding | 1 µM | 100
NS(=O)(=O)c1cc(NC(=O)C2(c3ccccc3Cl)CC2)ccc1Oc1cccc(Cl)c1 | cell-free assay, competition with immobilised ligand | 1 µM | 89
O=C(c1ccc(Nc2ncc(Cl)c(-c3ccc(Cl)s3)n2)cc1)N1CCC(N2CCCC2)CC1 | binding, competition with immobilised ligand | 1 µM | 28
C[C@@H]1CN(c2ccc3ncc(-c4ccc5[nH]nc(C6CC6)c5c4)n3n2)C[C@H](C)O1 | binding, competition with immobilised ligand | 50 nM | 95
C[C@@H]1CCN(c2nccc(-c3cnn4ncccc34)n2)C1 | binding | 1 µM | 86
COc1cnc(Nc2cccc(S(N)(=O)=O)c2)nc1N1CCN(c2ccccc2)C(=O)C1 | binding, competition with immobilised ligand | 1 µM | 94
CN(CCCC(F)(F)F)c1nccc(-c2cnn3ncccc23)n1 | binding | 1 µM | 75
Nc1ncc2c(n1)-c1c([nH]c3ccc(C#CC4CC4)cc13)CCCC2 | binding, competition with immobilised ligand | 1 µM | 87
CCc1ccccc1C(=O)Nc1n[nH]c2c(C)c(F)c(C3C(C#N)=C(C)N(C)C(C)=C3C#N)cc12 | binding, competition with immobilised ligand | 1 µM | 100
CNC(=O)[C@@H]1CC[C@@H](n2c(-c3ccc4cnccc4c3)nc3ccc(C(=O)NCc4cccc(C(N)=O)c4)cc32)C1 | binding, competition with immobilised ligand | 1 µM | 99
CCCCN(CCCC)C(=O)CN1C[C@H](c2cc(OC)c3c(c2)OCO3)[C@@H](C(=O)O)[C@@H]1CC(C)(C)CCC | cell-free assay, competition with immobilised ligand | 1 µM | 100
C=CC(=O)N1CCC(C(=O)NCC(=O)N2CCN(c3nc(-c4cnc(N)nc4C(F)F)nc(N4CCOCC4)n3)CC2)CC1 | binding, competition with immobilised ligand | 1 µM | 97
CNC(=O)c1ccc(Nc2ncc(C(F)(F)F)c(NCc3nccnc3N(C)S(C)(=O)=O)n2)cc1 | cell-free assay, competition with immobilised ligand | 0.1 µM | 51
CN(C)c1nccc(-c2cnn3ncccc23)n1 | binding | 1 µM | 100
CC(=O)N1CCC(c2ccc(C(=O)NC3=NCCN3)cc2C(F)(F)F)CC1 | cell-free assay, competition with immobilised ligand | 1 µM | 100
F[C@@H]1CCN(c2nccc(-c3cnn4ncccc34)n2)C1 | binding | 1 µM | 87
CN([C@@H]1CCc2c(CC(=O)O)c3cc(S(C)(=O)=O)ccc3n2C1)S(=O)(=O)c1ccc(F)cc1 | cell-free assay, competition with immobilised ligand | 1 µM | 100
N[C@@H]1CCN(c2nccc(-c3cnn4ncccc34)n2)C1 | binding | 1 µM | 100
